AHR activator: activators of human aryl hydrocarbon receptor. P35869. AHR-responsive luciferase reporter cells, luminescence. activation, % at 5 µM. 320,000 tested, 2.5% active. AID 2796; in the data active = activation above about 47%
m5-HT2A agonist: agonists of mouse serotonin 5-HT2A receptor (HTR2A) | activation, % at 7.6 µM | CHO-K1 mHTR2A beta-arrestin complementation, luminescence; percent of 30 µM serotonin response | P35363 | 360,000 tested, 0.66% active | AID 624169;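 active = activation above a run cutoff, the mean activation of all tested compounds plus 3 SD, cut at about 14% in these data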
Target sequence (P35363 whole entry, looked up): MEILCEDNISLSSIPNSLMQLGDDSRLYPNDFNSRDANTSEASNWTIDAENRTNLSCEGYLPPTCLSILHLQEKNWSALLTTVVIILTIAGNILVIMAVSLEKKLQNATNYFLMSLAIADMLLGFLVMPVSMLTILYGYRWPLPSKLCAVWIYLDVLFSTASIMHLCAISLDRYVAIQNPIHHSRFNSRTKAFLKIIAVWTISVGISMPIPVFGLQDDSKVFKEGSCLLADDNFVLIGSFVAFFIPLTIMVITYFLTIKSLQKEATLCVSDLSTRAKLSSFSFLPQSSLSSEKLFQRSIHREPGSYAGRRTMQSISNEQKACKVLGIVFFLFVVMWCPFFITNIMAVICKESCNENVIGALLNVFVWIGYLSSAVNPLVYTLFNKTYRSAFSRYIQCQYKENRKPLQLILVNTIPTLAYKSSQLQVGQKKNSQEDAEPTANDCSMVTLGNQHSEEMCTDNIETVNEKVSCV
MsrA inh: inhibitors of bovine MsrA; purified bovine MsrA, absorbance read-out; inhibition, % at 15.5 µM; 360,000 tested, 0.75% active; in the data active = inhibition above about 4.5%
MsrA act: activators of bovine methionine sulfoxide reductase A; purified bovine MsrA, absorbance read-out; activation, % at 10.6 µM; AID 602163; 360,000 tested, 0.3% active; in the data active = activation above about 7.5%
Tb MetRS inh: Trypanosoma brucei MetRS inhibition; purified T. brucei MetRS, ATP depletion, Kinase-Glo luminescence; inhibition, % at 11.9 µM; 360,000 tested, 0.4% active; AID 624268;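 active = inhibition above a per-plate cutoff of the control wells' mean inhibition plus 3 SD, cut at about 5.5% in these data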
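Test system – parasite MetRS enzyme · Reagent – substrates ATP, L-methionine and bulk Escherichia coli tRNA · Doses – 11.9 µM compound single dose, 0.9% DMSO · Times – 15 min enzyme-compound preincubation, 2 h reaction, 10 min detection, 25 °C · Signal – Kinase-Glo luminescence, ATP depletion format · Controls – DMSO-only wells as low control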
AI-2 QS mod: modulates the Vibrio harveyi AI-2 quorum sensing system; Vibrio harveyi JMH597 AI-2 luminescence/OD600 ratio, 9 h; hits give low values; strain lacks LuxN and CqsS sensors; 0 = neutral-control median; activity change, % at 7.5 µM; 300,000 tested, 0.4% active; AID 2094; in the data active = activity change below about -75%, passing the limit was not always enough;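 also: luminescence divided by OD600 gain over 9 h not by final OD600 alone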
Each line names hits and unclear results; the compound was inactive in the other large screens. The list is not random: actives were taken first. Their share in the collection is about 4.4%.

COc1ccc(C(=O)Nc2ccc(Cn3ccnc3)cc2)cc1OC	AHR activator 51
Cc1ccc(COc2ccsc2-c2n[nH]c(=S)n2C)cc1	none
O=C(N/N=C/c1ccc([N+](=O)[O-])o1)C(O)c1ccccc1 (stereo not drawn)	AI-2 QS mod -88.6
O=C(N[C@@H](Cc1cccnc1)C(=O)N1CCC[C@H]1C(=O)NC1CCCC1)C1CCCC1	none (no result: AHR activator, m5-HT2A agonist, MsrA act, Tb MetRS inh, AI-2 QS mod)
Cc1nc(SCC(=O)Nc2nnc(C(C)C)s2)n[nH]1	none
COc1ccc(-c2noc(CNC(=O)CCN3C(=O)[C@H]4CC=CC[C@H]4C3=O)n2)cc1	none
O=C(Nc1nc2ccccc2[nH]1)c1ccc(F)cc1	none
COc1ccc(C(CNC(=O)CSc2ccc(Br)cc2)N2CCOCC2)cc1 (stereo not drawn)	none
COc1ccccc1NC(=O)Nc1nc(CC(=O)Nc2ccc(F)c(F)c2)cs1	AHR activator 51.7
CCc1ccc(NC(=O)CCC(=O)N2CCSc3ccccc32)cc1	AHR activator 69.1
Cc1ccnc(Sc2ccc([N+](=O)[O-])cc2[N+](=O)[O-])n1	none
COc1ccccc1C1C(C#N)=C(N)N(N(C)C)C2=C1C(=O)CC(C)(C)C2 (stereo not drawn)	none
CC1=Nc2cc(C(=O)O)ccc2Sc2ccc(C)cc21	AI-2 QS mod -90.0
Oc1ccc(/C=C/c2ccc3cccc(O)c3n2)cc1Br	none
CC(Oc1ccc(Br)cc1)C(=O)Nc1cc(Cl)ccc1N1CCN(C)CC1 (stereo not drawn)	none
CC(=O)c1c(C(C)=O)c(C)n(-c2nc(-c3ccc(Br)cc3)c(C)s2)c1C	AHR activator 56
O=[N+]([O-])c1ccc(/C=C/c2ccc3cccc([N+](=O)[O-])c3n2)cc1	AHR activator 106
COc1ccccc1-c1nnc(NC(=O)C(C)SC2=NCCS2)s1 (stereo not drawn)	AHR activator 57
CCOC(=O)c1[nH]cc(-c2ccccc2)c1N1CCOCC1	AHR activator 49 (no result: AI-2 QS mod)
O=C(Nc1ccc(NC(=O)c2cc([N+](=O)[O-])ccc2N2CCOCC2)cc1)c1cccs1	MsrA inh 4.6
CCCCc1cc(=O)oc2cc(OCC(=O)Nc3cccnc3)c(Cl)cc12	none
O=C(NC1CCCC1)[C@@H]1CCCN1C(=O)[C@@H](NS(=O)(=O)c1ccc(F)cc1F)C1CCCCC1	none (no result: AHR activator, m5-HT2A agonist, MsrA act, Tb MetRS inh, AI-2 QS mod)
CCOCCCn1c(=N)c(S(=O)(=O)c2ccc(C)cc2)cc2c(=O)n3cc(C)ccc3nc21	none
CCN(CC(=O)Nc1cc(Cl)ccc1C)C(=O)COc1cccc2c1OC(C)(C)C2	none
Cc1[nH]n(C(N)=S)c(=O)c1N=Nc1cc(-c2ccc(Br)cc2)[nH]n1	AHR activator 55
COc1cc(NC(=O)c2cc3ccccc3o2)c(OC)cc1Cl	AHR activator 62
Cc1ccc(NC(=O)c2ccc(C(C)(C)C)cc2)cc1[N+](=O)[O-]	none
CCN(CC)C(=O)COc1ccc2oc(C)c(C(=O)OC(C)C)c2c1	AHR activator 67
O=C(c1ccccc1NS(=O)(=O)c1ccc([N+](=O)[O-])cc1[N+](=O)[O-])N1O[C@@H]2C=C[C@H]1C2	MsrA inh 7.2 (no result: AHR activator, AI-2 QS mod)
CCSc1nnc(NC(=O)/C=C/c2ccco2)s1	AHR activator 60
CCOc1ccc2oc(C(=O)NNC(=O)c3ccccc3O)c(C)c2c1	none
CC(=O)N(C)c1ccc(NC(=S)Nc2cccc3ccccc23)cc1	none
COc1cc(OC)c(NC(=O)CCc2ccccc2)cc1Cl	AHR activator 49.7
O=c1[nH]sc2ccccc12	MsrA act 12.6, AI-2 QS mod inconclusive (no result: AHR activator)
CC(C)Sc1nc2ccccc2c(=O)[nH]1	none
Cc1cccc(C)c1Nc1n[nH]c(=S)s1	none (no result: AHR activator, AI-2 QS mod)
CC(C)(C)n1ncc2c(=O)n(CC(=O)NCc3ccccc3)cnc21	none
CC(=O)Nc1ccc(C2=CC(=O)C[C@H](c3ccc4c(c3)OCO4)C2)cc1	none (no result: AI-2 QS mod)
N#Cc1nc(-c2ccccc2Cl)oc1NCc1ccco1	AI-2 QS mod -80
NC(=O)c1ccc(NC(=O)CSC(=O)c2ccccc2)cc1	none (no result: AI-2 QS mod)
Cc1ccc(Sc2ccc(N)cc2C#N)cc1	AI-2 QS mod -81
CCOc1ccccc1NC(=O)NNC(=O)c1ccc2ccccc2c1	AHR activator 49
Cc1cc(C(F)(F)F)c2sc(N)nc2n1	none
CC(C)NC(=O)N1Cc2cc(C(=O)NC3CCCCC3)nc(-c3cccc(-c4cccnc4)c3)c2[C@@H]1CCO	none (no result: AHR activator, AI-2 QS mod)
CCn1c2c(n(C(C)=O)c1=O)C=C(C(=O)N1CCCC1)C(C)C(c1ccccc1)=C2 (stereo not drawn)	none (no result: AHR activator, m5-HT2A agonist, MsrA act, Tb MetRS inh, AI-2 QS mod)
O=C(CSc1ncccn1)n1c2c(c3ccccc31)CCCC2	AHR activator 70.0
CC(c1ccon1)N(C)Cc1cn[nH]c1-c1ccc(-c2ccccc2)cc1 (stereo not drawn)	AHR activator 61.2
c1ccc(CNc2nc(NCc3ccccc3)c3ccccc3n2)cc1	Tb MetRS inh 6.5 (no result: MsrA inh)
O=C(CNc1ccccc1)N/N=C/c1c[nH]c2ccccc12	AHR activator 50
CN(C)CCCOc1ccc(Cl)cc1Br	Tb MetRS inh 5.9
CCOc1ccc(NC(=S)Nc2cc(-c3ccccc3)[nH]n2)cc1	AHR activator 78
Cn1c(=N)n(CC(=O)c2ccc(Br)s2)c2ccccc21	AHR activator 71
Cc1ccccc1OCCCN1CCC(C(O)(c2ccccc2)c2ccccc2)CC1	none (no result: AHR activator, m5-HT2A agonist, MsrA act, Tb MetRS inh, AI-2 QS mod)
COc1ccc(C(=O)Nc2cc(OCc3ccccc3)c(Cl)cc2Cl)cc1	none
O=c1c2ccccc2sn1-c1ccc(S(=O)(=O)N2CCCC2)cc1	none
O=[N+]([O-])c1ccc(N/N=C/c2cccc(O)c2)cc1	AI-2 QS mod -85.9
CCCN1CCC2(CC1)C(C#N)=C(N)Oc1c2sc2nc(C)cc(C)c12	AHR activator 61
Cc1ccc(S(=O)(=O)N2CCOCC2)cc1NCC(=O)Nc1ccc(OC(F)(F)F)cc1	none (no result: AI-2 QS mod)
O=C(N[C@H](C(=O)N1CCC[C@H]1C(=O)NCCc1ccccc1Cl)c1ccccc1)C1CC1	none (no result: AHR activator, m5-HT2A agonist, MsrA act, Tb MetRS inh, AI-2 QS mod)
Cc1c(C(=O)NNC(=O)c2ccccc2O)oc2ccc(Br)cc12	AHR activator 51
COc1cccc(NC(=O)CN2C(=O)NC3(CCCC3)C2=O)c1	none
COc1ccc(Cl)cc1C(Nc1cccnc1)c1ccc2cccnc2c1O (stereo not drawn)	AI-2 QS mod -82
CC1(C)OC1COc1c2ccoc2cc2oc(=O)ccc12 (stereo not drawn)	AHR activator 67.6
CCN(CC)C(=O)Cn1cc(C(=O)C(=O)N2CCN(c3ccccc3)CC2)c2ccccc21	none
O=c1c2ccccc2nc2c3ccccc3c(NCc3cccnc3)nn12	none
Cc1ccc([N+](=O)[O-])cc1NC(=O)c1ccc(-c2ccccc2)cc1	AHR activator 67.1
Cc1cccc(N(CC(=O)N2CCN(C)CC2)S(=O)(=O)c2ccccc2)c1	none

Screening data deposited in PubChem by several laboratories.
